ChEMBL document CHEMBL3286094, “Synthesis and biological evaluation of novel bisbenzimidazoles as Escherichia coli topoisomerase IA inhibitors and potential antibacterial agents” (J Med Chem, 2014)
≈ marks a conversion by molar mass, not a printed value. Calls of active or inactive are those of the source. No cut-off for these calls is given here.

Legend:
[1] = test system: Escherichia coli; assay: Antibacterial activity against ampicillin/ciprofloxacin/gentamicin/tetracycline-resistant Escherichia coli 555 assessed as growth inhibition after 18 to 24 hrs by broth microdilution method; assay type: functional
[2] = test system: Escherichia coli; assay: Bactericidal activity against ciprofloxacin-resistant Escherichia coli 72 by agar plating method; assay type: functional
[3] = test system: Escherichia coli; assay: Bactericidal activity against ampicillin/kanamycin/trimethoprim/tetracyclin/ciprofloxacin/nalidixic acid-resistant Escherichia coli 81 by agar plating method; assay type: functional
[4] = test system: Escherichia coli; assay: Bactericidal activity against chloramphenicol/ampicillin/kanamycin/trimethoprim/ciprofloxacin/nalidixic acid-resistant Escherichia coli 132 by agar plating method; assay type: functional
[5] = test system: Escherichia coli; assay: Bactericidal activity against ampicillin/chloramphenicol/ciprofloxacin/gentamicin/tetracycline-resistant Escherichia coli 401 by agar plating method; assay type: functional
[6] = test system: Escherichia coli; assay: Bactericidal activity against ampicillin/ciprofloxacin/gentamicin/tetracycline-resistant Escherichia coli 555 by agar plating method; assay type: functional
[7] = Inhibition of Escherichia coli DNA topoisomerase-1A using supercoiled pHOT1 plasmid DNA as substrate assessed as inhibition of DNA relaxation after 30 mins by agarose gel electrophoresis
Outline: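 Supercoiled plasmid DNA incubated with E. coli Topo IA in the presence of compound at […]. Relaxation products were resolved by electrophoresis on 1% agarose gel.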

[8] = test system: Escherichia coli; assay: Inhibition of Escherichia coli DNA gyrase using relaxed pHOT1 plasmid DNA as substrate assessed as inhibition of DNA supercoiling up to 100 uM after 30 mins by agarose gel electrophoresis
[9] = organism: Homo sapiens; assay: Inhibition of human DNA topoisomerase-1B using supercoiled pHOT1 plasmid DNA as substrate assessed as inhibition of DNA relaxation at 100 uM after 30 mins by agarose gel electrophoresis
[10] = test system: Escherichia coli; assay: Antibacterial activity against Escherichia coli ATCC 25922 assessed as growth inhibition after 18 to 24 hrs by broth microdilution method; assay type: functional
[11] = test system: Escherichia coli; assay: Antibacterial activity against ciprofloxacin-resistant Escherichia coli 72 assessed as growth inhibition after 18 to 24 hrs by broth microdilution method; assay type: functional
[12] = test system: Escherichia coli; assay: Antibacterial activity against ampicillin/trimethoprim/nalidixic acid-resistant Escherichia coli 118 assessed as growth inhibition after 18 to 24 hrs by broth microdilution method; assay type: functional
[13] = test system: Escherichia coli; assay: Antibacterial activity against chloroamphenicol/ampicillin/kanamycin/trimethoprim/ciprofloxacin/nalidixic acid-resistant Escherichia coli 85 assessed as growth inhibition after 18 to 24 hrs by broth microdilution method; assay type: functional
[14] = test system: Escherichia coli; assay: Antibacterial activity against gentamicin/kanamycin/tetracycline/nalidixic acid-resistant Escherichia coli 360 assessed as growth inhibition after 18 to 24 hrs by broth microdilution method; assay type: functional
[15] = test system: Escherichia coli; assay: Antibacterial activity against ampicillin/tetracycline/gentamicin-resistant Escherichia coli 451 assessed as growth inhibition after 18 to 24 hrs by broth microdilution method; assay type: functional
[16] = test system: Escherichia coli; assay: Antibacterial activity against chloramphenicol/ampicillin/trimethoprim/ciprofloxacin/nalidixic acid-resistant Escherichia coli 59 assessed as growth inhibition after 18 to 24 hrs by broth microdilution method; assay type: functional
[17] = test system: Escherichia coli; assay: Antibacterial activity against ampicillin/kanamycin/trimethoprim/tetracyclin/ciprofloxacin/nalidixic acid-resistant Escherichia coli 81 assessed as growth inhibition after 18 to 24 hrs by broth microdilution method; assay type: functional
[18] = test system: Escherichia coli; assay: Antibacterial activity against chloramphenicol/ampicillin/kanamycin/trimethoprim/ciprofloxacin/nalidixic acid-resistant Escherichia coli 132 assessed as growth inhibition after 18 to 24 hrs by broth microdilution method; assay type: functional
[19] = test system: Escherichia coli; assay: Antibacterial activity against chloramphenicol/ampicillin/kanamycin/trimethoprim/ciprofloxacin/nalidixic acid-resistant Escherichia coli 151 assessed as growth inhibition after 18 to 24 hrs by broth microdilution method; assay type: functional
[20] = test system: Escherichia coli; assay: Antibacterial activity against ampicillin/chloramphenicol/ciprofloxacin/gentamicin/tetracycline-resistant Escherichia coli 401 assessed as growth inhibition after 18 to 24 hrs by broth microdilution method; assay type: functional
[21] = test system: Escherichia coli; assay: Bactericidal activity against multidrug-resistant Escherichia coli IS 54 isolated from water source by agar plating method; settings: IS 54, Water
[22] = test system: Escherichia coli; assay: Bactericidal activity against ampicillin/tetracycline/piperacillin-resistant Escherichia coli WB31 isolated from water source by agar plating method
[23] = test system: Escherichia coli; assay: Bactericidal activity against ampicillin/trimethoprim/piperacillin-resistant Escherichia coli MKNJ isolated from water source by agar plating method
[24] = test system: Escherichia coli; assay: Bactericidal activity against ampicillin/chloramphenicol/tetracycline/trimethoprim/ciprofloxacin-resistant Escherichia coli KK45 isolated from water source by agar plating method
[25] = test system: Escherichia coli; assay: Antibacterial activity against multidrug-resistant Escherichia coli IS 54 isolated from water source assessed as growth inhibition after 18 to 24 hrs by broth microdilution method; settings: IS 54, Water
[26] = test system: Escherichia coli; assay: Antibacterial activity against ampicillin/tetracycline-resistant Escherichia coli IP18 isolated from water source assessed as growth inhibition after 18 to 24 hrs by broth microdilution method
[27] = test system: Escherichia coli; assay: Antibacterial activity against tetracycline/trimethoprim-resistant Escherichia coli IST isolated from water source assessed as growth inhibition after 18 to 24 hrs by broth microdilution method
[28] = test system: Escherichia coli; assay: Bactericidal activity against cefazolinl/ampicillin/piperacillin/cefuroxime/cefepime/cefotaxime/tetracycline/ciprofloxacin-resistant Escherichia coli NG3 isolated from water source by agar plating method
[29] = test system: Escherichia coli; assay: Bactericidal activity against cefazolinl/ampicillin/piperacillin/cefuroxime/cefepime/cefotaxime/tetracycline/trimethoprim-resistant Escherichia coli KK16 isolated from water source by agar plating method
[30] = test system: Escherichia coli; assay: Antibacterial activity against ampicillin/tetracycline/piperacillin-resistant Escherichia coli WB31 isolated from water source assessed as growth inhibition after 18 to 24 hrs by broth microdilution method
[31] = test system: Escherichia coli; assay: Antibacterial activity against ampicillin/trimethoprim/piperacillin-resistant Escherichia coli MKNJ isolated from water source assessed as growth inhibition after 18 to 24 hrs by broth microdilution method
[32] = test system: Escherichia coli; assay: Antibacterial activity against ampicillin/trimethoprim/cefazolinl/piperacillin/cefuroxime/cefoxitine/cefepime/cefotaxime-resistant Escherichia coli KP21 isolated from water source assessed as growth inhibition after 18 to 24 hrs by broth microdilution method
[33] = test system: Escherichia coli; assay: Antibacterial activity against cefazolinl/ampicillin/piperacillin/cefuroxime/cefepime/cefotaxime/tetracycline/trimethoprim-resistant Escherichia coli KK16 isolated from water source assessed as growth inhibition after 18 to 24 hrs by broth microdilution method

CCCN1CCN(c2ccc3nc(-c4ccc5nc(-c6ccc(OC)c(OC)c6)[nH]c5c4)[nH]c3c2)CC1 showed an MIC50 [1] of 16 µg/mL (≈ 32.2 µM), an MIC90 [1] of 29.8 µg/mL (≈ 60 µM) and an MBC [2] of 4 µg/mL (≈ 8.05 µM). The MBC [3] was 16 µg/mL (≈ 32.2 µM), the MBC [4] was 128 µg/mL (≈ 258 µM) and the MBC [5] was 8 µg/mL (≈ 16.1 µM). The MBC [6] was 32 µg/mL (≈ 64.4 µM), the IC50 [7] was 3 µM and the inhibition [8] was “inactive”. For the same compound, the inhibition [9] was “Active”, the MIC50 [10] was 8 µg/mL (≈ 16.1 µM) and the MIC90 [10] was 12.5 µg/mL (≈ 25.2 µM). For the same compound, the MIC50 [11] was 2 µg/mL (≈ 4.03 µM), the MIC90 [11] was 3.4 µg/mL (≈ 6.85 µM) and the MIC50 [12] was 2 µg/mL (≈ 4.03 µM). It also gave an MIC90 [12] of 3.2 µg/mL (≈ 6.44 µM), an MIC50 [13] of 8 µg/mL (≈ 16.1 µM) and an MIC90 [13] of 15.2 µg/mL (≈ 30.6 µM). It also gave an MIC50 [14] of 8 µg/mL (≈ 16.1 µM), an MIC90 [14] of 15.2 µg/mL (≈ 30.6 µM) and an MIC50 [15] of 4 µg/mL (≈ 8.05 µM). The MIC90 [15] was 7.6 µg/mL (≈ 15.3 µM), the MIC50 [16] was 4 µg/mL (≈ 8.05 µM) and the MIC90 [16] was 7.5 µg/mL (≈ 15.1 µM). It also gave an MIC50 [17] of 8 µg/mL (≈ 16.1 µM), an MIC90 [17] of 14.5 µg/mL (≈ 29.2 µM) and an MIC50 [18] of 64 µg/mL (≈ 129 µM). It also gave an MIC90 [18] of 118 µg/mL (≈ 238 µM), an MIC50 [19] of 8 µg/mL (≈ 16.1 µM) and an MIC90 [19] of 15.1 µg/mL (≈ 30.4 µM). The MIC50 [20] was 4 µg/mL (≈ 8.05 µM), the MIC90 [20] was 7.2 µg/mL (≈ 14.5 µM) and the MBC [21] was 16 µg/mL (≈ 32.2 µM). The MBC [22] was 16 µg/mL (≈ 32.2 µM), the MBC [23] was 8 µg/mL (≈ 16.1 µM) and the MBC [24] was 8 µg/mL (≈ 16.1 µM). For the same compound, the MIC50 [25] was 8 µg/mL (≈ 16.1 µM), the MIC90 [25] was 14.8 µg/mL (≈ 29.8 µM) and the MIC50 [26] was 4 µg/mL (≈ 8.05 µM). It also gave an MIC90 [26] of 7.6 µg/mL (≈ 15.3 µM), an MIC50 [27] of 8 µg/mL (≈ 16.1 µM) and an MIC90 [27] of 14.9 µg/mL (≈ 30 µM). It also gave an MBC [28] of 8 µg/mL (≈ 16.1 µM), an MBC [29] of 4 µg/mL (≈ 8.05 µM) and an MIC50 [30] of 8 µg/mL (≈ 16.1 µM). The MIC90 [30] was 15.2 µg/mL (≈ 30.6 µM), the MIC50 [31] was 4 µg/mL (≈ 8.05 µM) and the MIC90 [31] was 7.6 µg/mL (≈ 15.3 µM). It also gave an MIC50 [32] of 8 µg/mL (≈ 16.1 µM), an MIC90 [32] of 14.8 µg/mL (≈ 29.8 µM) and an MIC50 [33] of 2 µg/mL (≈ 4.03 µM). For the same compound, the MIC90 [33] was 3.7 µg/mL (≈ 7.45 µM).
